Source: PubChem BioAssay AID588745 (Vanderbilt Specialized Chemistry Center, 2011)
Active and inactive are the calls of the source.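 The calls were made as follows: active = compounds whose response rose with dose, given a half-maximal potency and peak effect versus acetylcholine; inactive = the rest.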

Target: Muscarinic acetylcholine receptor M3 (Homo sapiens) (UniProt P20309)
Experiment: potentiation of ACh at human M3 – CHO cells, calcium fluorescence, counter-screen, dose response (AID 588745)
Conditions: CHO hM3 cells, Fluo-4 calcium fluorescence, PAM mode; series mostly up to 30 µM
In short: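 Assay system – human M3 CHO cells · Reagent – ACh EC20 followed by ACh EC80 · Times – compound 144 s before EC20 ACh, EC80 ACh 86 s later, 37 °C · Measured by – Fluo-4 calcium fluorescence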

Structure (SMILES)	outcome
Cc1nc2sc(C(=O)NCc3nccs3)c(N)c2c(C)c1Cl	inactive
Cc1nc2sc(C(=O)NCc3ccc4c(c3)OCO4)c(N)c2c(C)c1Cl	inactive
Cc1nc2sc(C(=O)NC3CC3)c(N)c2c(C)c1Cl	inactive
Cc1nc2sc(C(=O)NCCc3ccncc3)c(N)c2c(C)c1Cl	inactive
Cc1nc2sc(C(=O)NCc3cccnc3)c(N)c2c(C)c1Cl	inactive
Cc1nc2sc(C(=O)NCc3ccncn3)c(N)c2c(C)c1Cl	inactive
Cc1nc2sc(C(=O)NCc3ccncc3)c(N)c2c(C)c1Cl	inactive
Cc1nc2sc(C(=O)NCc3ccccc3)c(N)c2c(C)c1Cl	inactive
Cc1nc2sc(C(=O)NCc3cccc(F)c3F)c(N)c2c(C)c1Cl	inactive
